Source: ChEMBL document CHEMBL2406930, “Synthesis and electrochemical and biological studies of novel coumarin-chalcone hybrid compounds” (J Med Chem, 2013)
The source made the active and inactive calls. No cut-off for these calls is given here.

Experiments:
BAEC [1] = assay: (§1) Cytoprotective activity against peroxynitrite-induced toxicity in BAEC assessed as cell viability at 20 uM after 24 hrs by MTT assay; type: functional; conditions: Bos taurus
Procedure, shortened: (§2)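 Bovine aortic endothelial cells (BAEC) in DMEM with 10% FBS, endothelial growth supplement and no antibiotics were grown to 60–70% confluency. They were pretreated 24 h with compound at 10 or 20 µM, then washed twice with PBS. Insult was 1 mM H2O2 for 2 h, or 500 µM SIN-1 (peroxynitrite source) for 4 h. Viability was read by MTT reduction, formazan in DMSO, A570.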

[2] = Cytotoxicity against BAEC assessed as cell viability at 50 uM after 24 hrs by MTT assay; design: species or system Bos taurus; conditions: cattle, BAEC cells; read-out: Activity
Procedure, shortened: (§3)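 BAEC seeded at 10^4–10^5 cells/mL were grown to 60–70% confluency and exposed to compound (10–50 µM) for 24 h. Medium was then replaced and MTT added for 2 h at 37 °C. Formazan was dissolved in DMSO and read at 570 nm. Viability was taken relative to solvent-only wells, n = 3, mean ± SEM.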

[3] = Cytotoxicity against BAEC assessed as cell viability at 10 uM after 24 hrs by MTT assay; design: species or system Bos taurus; conditions: cattle, BAEC cells; read-out: Activity; procedure, shortened: as §3
BAEC [4] = assay: (§4) Cytoprotective activity against H2O2-induced toxicity in BAEC assessed as cell viability at 10 uM after 24 hrs by MTT assay; type: functional; conditions: Bos taurus; procedure, shortened: as §2
[5] = Antioxidant activity assessed as trolox equivalents of peroxyl radical scavenging activity at 0.7 to 7 uM preincubated for 15 mins by ORAC assay relative to control; type: functional; conditions: 0.5 to 7 uM; in the assay text read “0.5 to 7 uM” for “0.7 to 7 uM”
Procedure, shortened: (§5)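 Peroxyl radical scavenging by ORAC-FL in 75 mM sodium phosphate buffer (pH 7.4) at 37 °C. Fluorescein was 70 nM final. Compounds in methanol were tested at 0.3–2 µM for monohydroxy and 0.5–7 µM for dihydroxy derivatives, preincubated 15 min, then AAPH was added (18 mM final). Fluorescence (ex 485, em 528 nm) was read each minute for 120 min. Net AUC minus methanol blank was referenced to Trolox (0.5–2.5 µM).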

[6] = Cytotoxicity against BAEC assessed as cell viability at 20 uM after 24 hrs by MTT assay; design: species or system Bos taurus; conditions: cattle, BAEC cells; read-out: Activity; procedure, shortened: as §3
[7] = Antioxidant activity assessed as hydroxyl radical scavenging activity at 4 mM after 5 mins by ESR spectroscopy analysis
[8] = Antioxidant activity assessed as trolox equivalents of peroxyl radical scavenging activity at 0.3 to 2 uM preincubated for 15 mins by ORAC assay relative to control; type: functional; procedure, shortened: as §5
[9] = as §4; type: functional; conditions: Bos taurus, read-out: Activity; procedure, shortened: as §2
[10] = Antioxidant activity assessed as peroxyl radical scavenging activity by ORAC assay relative to trolox; type: functional
Procedure, shortened: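 Fluorescein-based ORAC in 75 mM sodium phosphate buffer pH 7.4 with FL 70 nM (final). Compounds in methanol at 0.3–2 µM (monohydroxy) or 0.5–7 µM (dihydroxy) preincubated 15 min at 37 °C, then AAPH 18 mM (final) added. Fluorescence (ex 485, em 528 nm) read every 1 min for 120 min. Net AUC minus methanol blank, expressed against Trolox calibration (0.5–2.5 µM).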

[11] = as §1; type: functional; conditions: Bos taurus, read-out: Activity; procedure, shortened: as §2

Row | SMILES | Activity (BAEC [1]) | viability at 24 h, 50 µM [2] [%] | viability at 24 h, 10 µM [3] [%] | Activity (BAEC [4]) | Ratio [5] | viability at 24 h, 20 µM [6] [%] | Activity [7] [%] | Ratio [8] | viability at 10 µM [9] [%] | Ratio [10] | viability at 20 µM [11] [%]
1 | O=C(c1ccc(O)c(O)c1)c1cc2cc(Br)ccc2oc1=O | inactive | 92 | 102 | inactive | 13 | 100 | 100 |  |  |  | 
2 | O=C(c1ccc(O)c(O)c1)c1cc2cc(Br)cc(O)c2oc1=O |  | 71 | 64 |  |  | 23 | 100 | 8.8 |  |  | 
3 | O=C(c1ccc(O)cc1)c1cc2ccccc2oc1=O |  | 44 | 76 |  |  | 60 | 26 | 9.2 |  |  | 
4 | O=C(c1ccccc1)c1cc2cc(O)ccc2oc1=O | inactive | 86 | 88 |  |  | 95 | 39 | 11.5 | 40 |  | 
5 | Oc1cc(O)c2c(c1)OC(c1ccc(O)c(O)c1)C(O)C2 (stereo not drawn) |  |  |  |  |  |  |  |  |  | 6.8 | 
6 | O=C(c1ccccc1)c1cc2cc(Br)cc(O)c2oc1=O |  | 93 | 96 |  |  | 101 | 65 | 8.3 |  |  | 90
7 | O=C(c1ccc(O)cc1)c1cc2cc(Br)ccc2oc1=O |  | 104 | 95 |  |  | 93 | 28 | 9.5 |  |  | 90
8 | O=C(c1ccc(O)cc1)c1cc2cc(O)ccc2oc1=O |  | 93 | 68 |  |  | 94 | 58 | 14.1 |  |  | 90
9 | Cc1c(C)c2c(c(C)c1O)CCC(C)(C(=O)O)O2 (stereo not drawn) |  |  |  |  |  |  | 31 | 1 |  |  | 
10 | O=C(c1ccc(O)c(O)c1)c1cc2cccc(O)c2oc1=O |  | 63 | 49 |  |  | 68 | 75 | 8.1 |  |  | 
11 | Cc1cccc2cc(C(=O)c3ccc(O)cc3)c(=O)oc12 |  | 101 | 87 |  |  | 82 | 45 | 10.9 | 40 |  | 90
12 | O=c1c(O)c(-c2ccc(O)c(O)c2)oc2cc(O)cc(O)c12 |  |  |  |  |  |  |  |  |  | 7.3 | 
